Assay results as given in ChEMBL document CHEMBL2407007, “Exploring the space of histidine containing dipeptides in search of novel efficient RCS sequestering agents” (Eur J Med Chem, 2013).
Residues, ends and D or L forms follow the SMILES beside them.

What was measured:
[1] = Antioxidant activity assessed as HNE quenching at 1 mM after 180 mins by HPLC analysis; format: functional
Outline: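 HNE consumption measured with dipeptide at 1 mM in 10 mmol PBS pH 7.4, 180 min at 37 °C. Remaining HNE measured by reversed-phase HPLC with PDA detection at 224 nm. Column at 37 °C. Isocratic H2O/CH3CN/HCOOH 40/60/0.1. Result given as % aldehyde consumed relative to a blank without compound.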

[2] = Antioxidant activity assessed as PYR quenching after 180 mins by HPLC analysis; format: functional; design: concentration or dose not given beside the values
Outline: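 Pyridoxal used as the target aldehyde under the same incubation (180 min). Consumption determined by HPLC with fluorimetric detection. Expressed as % aldehyde consumed versus a blank incubated without compound.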

[3] = Selectivity ratio of antioxidant activity assessed as HNE quenching to antioxidant activity assessed as PYR quenching
Outline: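 Ratio of % HNE quenched to % pyridoxal quenched. Both measured after 180 min incubation, with % consumption taken against blanks without compound.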

[4] = Stability in human serum assessed as compound remaining at 50 uM after 30 mins by LC-MS analysis; format: ADME, cell-free; conditions: read-out: Stability

remaining at 0.5 h, 50 µM [4] [%]	SMILES	Activity [1] [%]	Activity [2] [%]	Selectivity ratio [3]
	NC(=O)CC[C@H](N)C(=O)N[C@@H](Cc1cnc[nH]1)C(N)=O	9.37	2.65	3.54
	NCC(=O)N[C@@H](Cc1cnc[nH]1)C(=O)O (H-Gly-His-OH)	9.11	3.77	2.42
	CC[C@H](C)[C@H](N)C(=O)N[C@H](Cc1cnc[nH]1)C(N)=O	5.13	0.59	8.69
	COC(=O)[C@H](Cc1cnc[nH]1)NC(=O)[C@@H](N)CC(N)=O	9.59	1	9.59
	COC(=O)[C@H](Cc1c[nH]cn1)NC(=O)[C@@H](N)Cc1c[nH]c2ccccc12	11.7	4.2	2.79
	COC(=O)[C@H](Cc1cnc[nH]1)NC(=O)[C@@H](N)CO	5.18	0.1	51.8
	NC(=O)[C@H](Cc1cnc[nH]1)NC(=O)[C@@H](N)Cc1ccccc1	9.79	1.22	8.02
	NC(=O)[C@H](Cc1cnc[nH]1)NC(=O)[C@@H](N)Cc1c[nH]c2ccccc12	8.62	1.86	6.01
	COC(=O)[C@@H](Cc1cnc[nH]1)NC(=O)[C@@H](N)CCSC	1.81	3.11	0.58
	NC(=O)[C@H](Cc1cnc[nH]1)NC(=O)[C@@H](N)Cc1cnc[nH]1	9.81	7.86	1.35
	COC(=O)[C@H](Cc1cnc[nH]1)NC(=O)[C@@H](N)C(C)C	4.97	0.87	5.71
	C[C@@H](O)[C@H](N)C(=O)N[C@@H](Cc1cnc[nH]1)C(N)=O	3.9	1.42	2.75
	NC(=O)[C@@H](Cc1cnc[nH]1)NC(=O)[C@@H](N)CC(=O)O	5.98	1.16	4.02
	COC(=O)[C@@H](Cc1cnc[nH]1)NC(=O)[C@@H](N)CS	100	40.8	2.45
	COC(=O)[C@H](Cc1cnc[nH]1)NC(=O)[C@@H](N)CS	100	25.3	3.96
40.5	COC(=O)[C@@H](Cc1cnc[nH]1)NC(=O)[C@@H](N)Cc1ccc(O)cc1	27.4	1.29	21.3
	N=C(N)NCCC[C@H](N)C(=O)N[C@@H](Cc1cnc[nH]1)C(N)=O	7.79	0.26	30
	COC(=O)[C@@H](Cc1cnc[nH]1)NC(=O)[C@@H](N)CO	5.91	2.08	2.84
68	NCCCC[C@H](N)C(=O)N[C@H](Cc1cnc[nH]1)C(N)=O	4.16	0.75	5.55
	NC(=O)[C@@H](Cc1cnc[nH]1)NC(=O)[C@@H](N)Cc1ccccc1	6.7	0.7	9.57
	NC(=O)[C@H](Cc1cnc[nH]1)NC(=O)[C@@H](N)CC(=O)O	5.99	1.49	5.16

remaining at 0.5 h, 50 µM [4] [%]	SMILES	Activity [1] [%]	Activity [2] [%]	Selectivity ratio [3]
	COC(=O)[C@H](Cc1cnc[nH]1)NC(=O)[C@@H](N)Cc1cnc[nH]1	6	1.82	3.3
	N=C(N)NCCC[C@H](N)C(=O)N[C@H](Cc1cnc[nH]1)C(N)=O	12	0.43	27.9
	COC(=O)[C@@H](Cc1cnc[nH]1)NC(=O)[C@@H](N)Cc1c[nH]c2ccccc12	18.8	5.81	3.24
	COC(=O)[C@H](Cc1cnc[nH]1)NC(=O)[C@@H](N)Cc1ccc(O)cc1	12.5	4.02	3.12
	COC(=O)[C@@H](Cc1cnc[nH]1)NC(=O)[C@@H](N)Cc1cnc[nH]1	8.86	7.7	1.15
	NC(=O)[C@@H](Cc1cnc[nH]1)NC(=O)[C@@H](N)Cc1c[nH]c2ccccc12	11.2	0.13	86.2
87.5	COC(=O)[C@H](Cc1cnc[nH]1)NC(=O)[C@@H](N)CCCCN	31.3	1.87	16.7
	COC(=O)[C@H](Cc1cnc[nH]1)NC(=O)[C@@H](N)CCC(=O)O	12.2	0.76	16.1
	COC(=O)[C@@H](Cc1cnc[nH]1)NC(=O)[C@@H](N)CCC(=O)O	13.1	0.73	18
	COC(=O)[C@@H](Cc1cnc[nH]1)NC(=O)[C@@H](N)CC(N)=O	9.5	1.14	8.33
	COC(=O)[C@H](Cc1cnc[nH]1)NC(=O)[C@@H](N)CCSC	0.17	2.61	0.07
	COC(=O)[C@@H](Cc1cnc[nH]1)NC(=O)[C@@H](N)C(C)C	16.9	3.62	4.67
81.3	NC(=O)CC[C@H](N)C(=O)N[C@H](Cc1cnc[nH]1)C(N)=O	14.8	1.57	9.4
	NC(=O)[C@@H](Cc1cnc[nH]1)NC(=O)[C@@H](N)Cc1cnc[nH]1	9.16	7.28	1.26
	NCCC(=O)N[C@@H](Cc1c[nH]cn1)C(=O)O	48.2	5.57	8.65
67.7	NCCCC[C@H](N)C(=O)N[C@@H](Cc1cnc[nH]1)C(N)=O	15.7	0.41	38.3
	NC(=O)[C@H](Cc1cnc[nH]1)NC(=O)[C@@H](N)CS	100	27.7	3.61
	NC(=O)[C@@H](Cc1cnc[nH]1)NC(=O)[C@@H](N)CS	100	37.2	2.69
	C[C@@H](O)[C@H](N)C(=O)N[C@H](Cc1cnc[nH]1)C(N)=O	12.1	6.62	1.83
90.5	COC(=O)[C@@H](Cc1cnc[nH]1)NC(=O)[C@@H](N)CCCCN	10.2	0.35	29.1
	CC[C@H](C)[C@H](N)C(=O)N[C@@H](Cc1cnc[nH]1)C(N)=O	7.09	2.02	3.51
